Test results: ChEMBL document CHEMBL1142124, “Antimicrobial prenylated anthracene derivatives from the leaves of Harungana madagascariensis” (2007)
Active and inactive are the calls of the source. The rule behind the calls is not given here.

Key:
[Chlorella] fusca [1] = Antimicrobial activity against Chlorella fusca at 5 ug/uL by agar diffusion assay; format: functional; settings: for Activity: Scenedesmus fuscus
Outline: (§1)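 Filter-disk agar diffusion. 50 µL of test solution is applied to a sterile 9 mm disk, and the disk is air-dried. Disks sit on an agar medium suited to each organism, and the plate is sprayed with a suspension of that organism. Incubation is at 28 °C overnight. The radius of the inhibition zone is read in mm.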

Priestia megaterium [2] = assay: Antibacterial activity against Bacillus megaterium at 1 ug/uL by agar diffusion assay; format: functional; outline: as §1
Microbotryum violaceum [3] = assay: Antimicrobial activity against Micobotryum violaceum at 5 ug/uL by agar diffusion assay; format: functional; outline: as §1
[Chlorella] fusca [4] = Antimicrobial activity against Chlorella fusca at 1 ug/uL by agar diffusion assay; format: functional, organism-based; settings: Scenedesmus fuscus; outline: as §1
Priestia megaterium [5] = assay: Antibacterial activity against Bacillus megaterium at 5 ug/uL by agar diffusion assay; format: functional; outline: as §1
Microbotryum violaceum [6] = assay: Antimicrobial activity against Micobotryum violaceum at 1 ug/uL by agar diffusion assay; format: functional, organism-based; outline: as §1

Question: Which results are given for CC(C)=CCc1c(C)c(CC=C(C)C)c2c(c1O)C(=O)c1c(O)cc(O)c(CC=C(C)C)c1C2?
Answer: Activity ([Chlorella] fusca [1]): inactive; Activity (Priestia megaterium [2]): inactive; Activity (Microbotryum violaceum [3]): inactive; Activity ([Chlorella] fusca [4]): inactive; Activity (Priestia megaterium [5]): inactive; Activity (Microbotryum violaceum [6]): inactive

Question: What does the source list for COC1c2c(CC=C(C)C)c(C)cc(O)c2C(=O)c2c(O)cc3c(c21)CC(C(C)(C)O)O3 (stereo not given) [KENGANTHRANOL C]?
Answer: Activity ([Chlorella] fusca [1]): inactive; inhibition zone (IZ) (Priestia megaterium [2]): 6 mm; Activity (Microbotryum violaceum [3]): inactive; Activity ([Chlorella] fusca [4]): inactive; inhibition zone (IZ) (Priestia megaterium [5]): 10 mm; Activity (Microbotryum violaceum [6]): inactive

Question: Which “inhibition zone (IZ)” value ([Chlorella] fusca [1]) does the source give for O=c1c2cc(O)ccc2oc2cccc(O)c12 here?
Answer: The value was 10 mm.

Question: And the “inhibition zone (IZ)” value (Priestia megaterium [2])?
Answer: Its value is 9 mm.

Question: What about the “inhibition zone (IZ)” value (Microbotryum violaceum [3]) of the same compound?
Answer: Its value is 12 mm.

Question: What about the Activity ([Chlorella] fusca [4]) of the same compound?
Answer: Its Activity is “inactive”.

Question: What about the “inhibition zone (IZ)” value (Priestia megaterium [5]) of the same compound?
Answer: Its value is 12 mm.

Question: What about the Activity (Microbotryum violaceum [6]) of the same compound?
Answer: Its Activity is “inactive”.

Question: CC(C)=CCc1c(C)cc(O)c2c(O)c3c(cc12)[C@]1(CC=C(C)C)C[C@H](O)C(C)(C)[C@@H](C3=O)C1=O [HARUNMADAGASCARIN D] was tested. Which Activity ([Chlorella] fusca [1]) did it give?
Answer: Its Activity is “inactive”.

Question: And the Activity (Priestia megaterium [2])?
Answer: The Activity was “inactive”.

Question: And the Activity (Microbotryum violaceum [3])?
Answer: Its Activity is “inactive”.

Question: What about the Activity ([Chlorella] fusca [4]) of the same compound?
Answer: The Activity was “inactive”.

Question: And the “inhibition zone (IZ)” value (Priestia megaterium [5])?
Answer: The value was 10 mm.

Question: And the Activity (Microbotryum violaceum [6])?
Answer: The Activity was “inactive”.

Question: With CC(C)=CCc1c(C)c2c3c(c1O)C(=O)c1c(O)cc4c(c1[C@]31O[C@H](C2)C(C)(C)O1)C=CC(C)(C)O4 as the compound, how does the Activity ([Chlorella] fusca [1]) read?
Answer: The Activity was “inactive”.

Question: What about the Activity (Priestia megaterium [2]) of the same compound?
Answer: Its Activity is “inactive”.

Question: What about the Activity (Microbotryum violaceum [3]) of the same compound?
Answer: Its Activity is “inactive”.

Question: What about the Activity ([Chlorella] fusca [4]) of the same compound?
Answer: Its Activity is “inactive”.

Question: What about the Activity (Priestia megaterium [5]) of the same compound?
Answer: Its Activity is “inactive”.

Question: What about the Activity (Microbotryum violaceum [6]) of the same compound?
Answer: The Activity was “inactive”.
